Paper PMC2685149 (Nuclear medicine and biology, 2009)
“And” between values parts separate entries of the source, which are not always exact repeats. Equal entries are not always repeated. Bridge positions count the residues as written; N and C are the ends. Square brackets hold non-standard residues; d marks the D form. Peptide text beside a SMILES is read from it. * marks the point of attachment. DOTA = O=C(O)CN1CCN(CC(=O)O)CCN(CC(=O)*)CCN(CC(=O)O)CC1; Nle = CCCC[C@H](N)C(=O)O

Columns and labels:
[1] = test system: B16/F10 pulmonary metastatic melanoma-bearing C57 mice; assay: Biodistribution in B16/F10 pulmonary metastatic melanoma-bearing C57 mice; format: in vivo, mouse; conditions: 16 days post the cell injection
Procedure, shortened: (§1)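 Lung metastases were induced in C57 mice by tail-vein injection of 0.2 million cultured B16/F10 cells and used 16 days later. Normal C57 mice served as comparators. Each mouse got 0.037 MBq of HPLC-purified 111In-labelled test peptide by tail vein. Groups of 5 were killed at 2, 4 and 24 h, and organs were weighed and gamma-counted. Blood was taken as 6.5% of body weight. Ratios compare metastatic-lung with normal-lung uptake.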

[2] = as above; format: in vivo, mouse; conditions: C57, mouse, 0.037 MBq; for tissue uptake at 4 h / tissue uptake at 24 h / tissue uptake at 2 h: intravenous
Procedure, shortened: as §1

[3] = test system: flank B16/F1 murine melanoma; conditions: cited from earlier work
B16/F10 melanoma cells [4] = assay: Cellular efflux in B16/F10 cells; format: cell-based, murine; conditions: 2 h after incubating cells in culture media
Procedure, shortened: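 B16/F10 cells were loaded with the HPLC-purified 111In-labelled test peptide for 2 h at 25°C, then rinsed twice with ice-cold pH 7.4 0.2% BSA/0.01 M PBS. Release of radioactivity into the culture medium was then followed. At 20, 40, 60, 90 and 120 min, cell-surface and intracellular activities were collected separately and gamma-counted.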

[5] = test system: B16/F10 pulmonary melanoma metastases; conditions: mouse, in vivo
Stability in mouse serum = format: in vitro ADME; conditions: 37°C, 24 h
[6] = Biodistribution in normal C57 mice; format: in vivo; conditions: C57, mouse, 0.037 MBq, total radioactivity; for dose excreted: urine, percent injected dose, normal mice, Mean±SD, n=5
B16/F10 melanoma cells [7] = assay: Cellular internalization in B16/F10 cells; format: cell-based, murine; conditions: after 2 h incubation, 25°C
Procedure, shortened: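 B16/F10 cells were washed with binding medium and incubated at 25°C for 20, 40, 60, 90 and 120 min (n=4) with about 200,000 cpm (0.019 pmol) of HPLC-purified 111In-labelled test peptide. Cells were rinsed with ice-cold PBS/BSA. Surface-bound activity was stripped with pH 4.5 acetate buffer (0.9% NaCl, 0.2% BSA). Cells were then lysed in 1 N NaOH for 5 min, and both fractions were gamma-counted.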

[8] = intestine, iv, total radioactivity
[9] = lung/blood, iv, total radioactivity
[10] = lung/kidney, iv, total radioactivity
[11] = lung/liver, iv, total radioactivity
[12] = lung/muscle, iv, total radioactivity

Compound: CCCC[C@@H]1NC(=O)[C@@H](NC(=O)[C@H](CCC(=O)O)NC(=O)CNC(=O)CN2CCN(CC(=O)O)CCN(CC(=O)O)CCN(CC(=O)O)CC2)CCCCNC(=O)C[C@@H](C(N)=O)NC(=O)[C@H](C(C)C)NC(=O)[C@@H]2CCCN2C(=O)[C@H](CCCNC(=N)N)NC(=O)CNC(=O)[C@H](Cc2c[nH]c3ccccc23)NC(=O)[C@H](CCCNC(=N)N)NC(=O)[C@@H](Cc2ccccc2)NC(=O)[C@H](Cc2c[nH]cn2)NC(=O)[C@H](CCC(=O)O)NC1=O [^111In-DOTA-GlyGlu-CycMSH, ^111In-labeled 1,4,7,10-Tetraazacyclododecane-1,4,7,10-tetraacetic acid-Gly-Glu-c[Lys-Nle-Glu-His-DPhe-Arg-Trp-Gly-Arg-Pro-Val-Asp], metal not drawn] ({DOTA}-GEK[Nle]EH[dF]RWGRPVD-NH2; lactam 3-14; C-terminus assumed)
- uptake in metastatic melanoma-bearing lung relative to normal lung ([1]; 2 h post-injection): 25.0 times
- uptake in metastatic melanoma-bearing lung relative to normal lung ([1]; 4 h post-injection): 36.6 times
- uptake in metastatic melanoma-bearing lung relative to normal lung ([1]; 24 h post-injection): 9.7 times
- tissue uptake dose at 2 h [2, 8]: 7.7 ± 2.05 %ID
- tissue uptake dose at 4 h [2, 8]: 5.97 ± 0.48 %ID
- tissue uptake dose at 24 h [2, 8]: 0.11 ± 0.03 %ID
- tissue uptake at 4 h ([2]; kidneys, total radioactivity): 14.5 ± 0.21 %ID/g
- tissue uptake at 24 h ([2]; kidneys, total radioactivity): 15.1 ± 0.86 %ID/g
- tissue uptake at 4 h ([2]; liver, total radioactivity): 0.45 ± 0.05 %ID/g
- tissue uptake at 4 h ([2]; lung): 1.83 ± 0.12 %ID/g
- tissue uptake at 24 h ([2]; lung): 0.29 ± 0.06 %ID/g
- tissue to tissue ratio at 2 h [2, 9]: 16.7
- tissue to tissue ratio at 4 h [2, 9]: 61
- tissue to tissue ratio at 24 h [2, 9]: 9.67
- tissue to tissue ratio at 2 h [2, 10]: 0.12
- tissue to tissue ratio at 4 h [2, 10]: 0.13
- tissue to tissue ratio at 2 h [2, 11]: 4.76
- tissue to tissue ratio at 4 h [2, 11]: 4.07
- tissue to tissue ratio at 24 h [2, 11]: 2.23
- tissue to tissue ratio at 2 h [2, 12]: 50
- tissue to tissue ratio at 4 h [2, 12]: 61
- tissue to tissue ratio at 24 h [2, 12]: 9.67
- tissue uptake at 2 h ([2]; skin, total radioactivity): 0.26 ± 0.22 %ID/g
- tissue uptake at 4 h ([2]; skin, total radioactivity): 0.36 ± 0.08 %ID/g
- tissue uptake at 2 h ([2]; spleen, total radioactivity): 0.26 ± 0.07 %ID/g
- tumor uptake ([3]; 2 h post-injection, flank B16/F1 murine melanoma-bearing mouse model): 10.40±1.40 % ID/g
- reduction of renal uptake by negatively-charged -Gly-Glu- linker ([3]; 4 h post-injection, without affecting the tumor uptake): 44%
- activity remained inside the cells (efflux) (B16/F10 melanoma cells [4]): 90.6±5.3% and ~90%
- accumulation of activity in normal organs in whole-body SPECT/CT image [5]: extremely low
- stability in mouse serum (Stability in mouse serum): stable
- tissue uptake dose at 2 h ([6]; intestine, iv): 7.08 ± 1.54 %ID
- tissue uptake dose at 4 h ([6]; intestine, iv): 4.65 ± 0.85 %ID
- tissue uptake dose at 24 h ([6]; intestine, iv): 0.11 ± 0.08 %ID
- tissue uptake at 2 h ([6]; kidneys, intravenous): 14.1 ± 2.23 %ID/g
- tissue uptake at 24 h ([6]; kidneys, intravenous): 13.5 ± 1.48 %ID/g
- tissue uptake at 4 h ([6]; liver, intravenous): 0.38 ± 0.01 %ID/g
- tissue to tissue ratio at 24 h ([6]; lung and muscle, iv): 1.5
- tissue to tissue ratio at 2 h ([6]; lung/blood, iv): 8
- tissue to tissue ratio at 4 h ([6]; lung/blood, iv): 2.5
- tissue to tissue ratio at 24 h ([6]; lung/blood, iv): 1
- tissue to tissue ratio at 2 h ([6]; lung/kidney, iv): 0.01
- tissue to tissue ratio at 4 h ([6]; lung/kidney, iv): 0.01
- tissue to tissue ratio at 4 h ([6]; lung/liver, iv): 0.13
- tissue to tissue ratio at 24 h ([6]; lung/liver, iv): 0.25
- tissue to tissue ratio at 2 h ([6]; lung/muscle, iv): 2.67
- tissue to tissue ratio at 4 h ([6]; lung/muscle, iv): 1.67
- tissue uptake at 4 h ([6]; skin, intravenous): 0.23 ± 0.08 %ID/g
- tissue uptake at 2 h ([6]; stomach, intravenous): 0.14 ± 0.07 %ID/g
- dose excreted ([6]; iv, 2 h post-injection): 84.7 ± 1.97%
- dose excreted ([6]; iv, 4 h post-injection): 89 ± 0.92%
- dose excreted ([6]; iv, 24 h post-injection): 96.06 ± 0.53%
- activity internalized in the cells (B16/F10 melanoma cells [7]): 79.7±10.1%
